In the RNAGym collection of RNA variant scans (doi:10.1126/science.aae0568) one finds yeast fitness data, which are given here for 38 variants.

This sample holds only a part of the variants without activity.

Sequences and labels used below:
B1: tRNA (parent)
chain: GUUCCGUUGGCGUAAUGGUAACGCGUCUCCCUCCUAAGGAGAAGACUGCGGGUUCGAGUCCCGUACGGAACG

This data set covers variants of B1. Nature of the data set: yeast fitness relative to wild type (ratio to wild type); higher = fitter; tRNA-Arg(CCU), competitive growth, 37 C, YPD. The procedure, abridged:
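Amplicons of the tRNA-Arg(CCU) gene were sequenced, 100-nucleotide paired-end, from the start population and from each end population of a pooled yeast competition. The competition, in six parallel replicates, lasted 24 hours in YPD at 37°C. Fitness relative to wild type was calculated from changes in genotype frequencies. Genotypes had to have ≥ 100 starting reads, and estimates < 0.5 were set to 0.5.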
With GUUCAGUUGGCGUAUUGGUAACGCGUCUCCGUCCUAAGAAGAAGACUGCGGGUUCGAAUCCCGUACGGAACG [C5A A15U C31G G39A G58A], the yeast fitness was ≤ 0.5.
GUUCAGUUGGCGUAAUGGUUUCGCGUCUCCCUCGUAAGGAGAAGACUGCGGGUUCGAGUCCCGUGCAGAACG [C5A A20U A21U C34G A65G G67A]: the yeast fitness was ≤ 0.5.
With GUUCAGUUGGCGUAUUGGUAACGCGUCUCCCUCCUAACAAGACGACUGCGGGUUCGAGUGCCGUCCGGAACG [C5A A15U G38C G39A A43C C60G A65C], the yeast fitness was ≤ 0.5.
Next, GUUCAGUUGGCGUAAUGGUCACGCGUCUCCCUCCUAAGGAGAAGACUGCGGGUUCGAGUCCCGUACGGAACG [C5A A20C]: 0.799; GUUCAGUUGGCGUAAUGGUGACGCGUCUCCCUCCUAAGGAGAAGACUGCGGGUUCGAGUCCCGUACGGAACG [C5A A20G]: 0.933.
With GUUCAGUUGGCGUAAUGGUUACGCGUCUACCUCCUAAGGAGAAGACUGCGGGUUCGAGUCCCGUACGAAACG [C5A A20U C29A G68A] the figure was ≤ 0.5.
For the variant GUUCAGUUGGCGUAAUGGUUACGCGUCUCCGUCCUAAGGAGAAGACUGCGGGUUCGAAUCCUGUACGGCACG [C5A A20U C31G G58A C62U A69C], the yeast fitness was ≤ 0.5.
Take GUUCAGUUGGCGUAAUGGUCACGCGUCUGCCUCCUAAGGAGAAGACUGCGGGUUCGAGUCCCGUUCGGAACG [C5A A20C C29G A65U]: the yeast fitness was ≤ 0.5.
Next, GUUCAGUUGGCGUAAUGGUCACGAGUCUCCCUCCUAAGGAGAAGACUGCGGGUUCGAGUCCCGUACGGAACG [C5A A20C C24A]: 0.575; GUUCAGUUGGCGUAUUGGUAACGGGUCUCCCUCCUAAGGAGAAGACUGCGGGUUCGAGUCCCGUACGGAACG [C5A A15U C24G]: ≤ 0.5; GUUCAGUUGGCGUAAUGGUCAAGUGUCUCCUUCCUAAGGAGAAGACUGCGGGUUCGAGUCCCGUACGGAACG [C5A A20C C22A C24U C31U]: 0.685.
With GUUCAGUUGGCGUAUUGGUAACGCGUCUCCCUCCUAAGGAGAAGACCGCGGGUUCGAGUCCCGUACGGAACG [C5A A15U U47C] the figure was ≤ 0.5; with GUUCAGUUGGCGUAAUGGUACCGCGUCUCCCUCCUAAGGAGAUGAGUGCGGGUUCGAGUCGCGUACGGAACG [C5A A21C A43U C46G C61G], ≤ 0.5; with GUUCAGUUGGCGUAAUGGUGACGCGUCUCCCUCCGAAGGAAAAGACUGCGGGUUCAAGUCCCGUACGGACCG [C5A A20G U35G G41A G56A A70C], ≤ 0.5.
Consider GUUCAGUUGGCGUAUUGGUAUCGCGUCUCCCUCCUAAGGAGAAGACUGCGGGUUCGAGUCCCGUAUUGAGCG [C5A A15U A21U C66U G67U A70G], for which the yeast fitness was ≤ 0.5.
Next, GUUCAGUUGGCGUAAUGGUGACGCGUCUCACUCCUAAGGUCAAGACUGCGGGUUCGAGUCGCCUACGGAACG [C5A A20G C30A A40U G41C C61G G63C]: 0.565; GUUCAGUUGGCGUAAUGGUGACGCGCCUCCCUCCUAAGGCGAAGACUGCGGGUUCGAGUCCCGUACGGAACG [C5A A20G U26C A40C]: ≤ 0.5.
For the variant GUUCAGUUGGCGUAAUGGUCAAGCGUCUCCCUCCUCAGGAGAAGACUGCGGGUUCGAGUCCCGUACGGUACG [C5A A20C C22A A36C A69U], the yeast fitness is 0.587.
Next, GUUCAGUUGGCGUAAUGGUUACGCGUCUCCCUCCUAAGGAGAAGACUGCGGGUUUGAGUCUCGUGCGGAACG [C5A A20U C55U C61U A65G]: ≤ 0.5; GUUCAGUUGGCGUAAUGGUUACGCGUCUCCCUCCUAGGGAGAAGACUGCGGGUUCGAGUCCCGUACGGAACG [C5A A20U A37G]: ≤ 0.5.
Next, GUUCAGUUGGCGUAAUGGUACCGCGUCUCCCUCCUAAGGAGAAGACUGCGGGUUCGAGUCCCGUACGGAACG [C5A A21C]: 0.821; GUUCAGUUGGCGUAAUGGUGACGCGUCUCCCUCCUAAGGAGAAGACUGCGGGUUCGAGUCCCGUUCGGAACG [C5A A20G A65U]: ≤ 0.5; GUUCAGUUGGCGUAUUGGUAUCGCGUCUCCCCCCUAAGGAGAAGACUGCGGGUUCGAGUCCCGUACGGAACG [C5A A15U A21U U32C]: ≤ 0.5.
For the variant GUUCAGUUGGCGUAAUGGUUACGCGUCUCCGUCCUAAGGAGAAGACUGCGGGUUCGAGUCUCGUACGGAACG [C5A A20U C31G C61U], the yeast fitness was ≤ 0.5.
Next, GUUCAGUUGGCGUAAUGGUGACGCGACUCCCUCCUAAGGGGAAGACUGCGGGUUCGACUCCCGUACUGAACG [C5A A20G U26A A40G G58C G67U]: ≤ 0.5.
With GUUCAGUUGGCGUAAUGGUACCGCGUCUCCCUCCUAAGGAGAUGAGUGCGGGUUCGAGUCCCGUACGGAACG [C5A A21C A43U C46G] the figure was 0.541; with GUUCAGUUGGCGUAAUGGUUACGCGUCUCCCUCCUAAGGAGAAGACUGCGGGUUCGAGUCCCGUGCGGAACG [C5A A20U A65G], 0.591; with GUUCAGUUGGCGUAAUGGUUACGCGUCUCCGUCCUAAGGAGAAGACUGGGGGUUCGAGUCCCGUACGGAACG [C5A A20U C31G C49G], ≤ 0.5.
Next, GUUCAGUUGGCGUAAUGGUUACGCGUAUCCCUCCUAAGGAGGGGACUGCGGGUUCGCGUCCCGUACCGAACG [C5A A20U C27A A42G A43G A57C G67C]: 0.565.
GUUCAGUUGGCGUAAUGGUCACGCGUCUCCCUCCUGAGGAGAAGACUGCGGGUUCGAGUCCCGUACGGAACG [C5A A20C A36G]: the yeast fitness came out at 0.626.
Next, GUUCAGUUGGCGUAAUGGUCAAGCGUCUCCCUCCUCAGGAGAAGACUGCGGGUUAGAGUCCCGUACGGUACG [C5A A20C C22A A36C C55A A69U]: ≤ 0.5.
For GUUCAGUUGGCGUAAUGGUUACGCGUCUCCCUCCUGAGGAGAAGACUGCGGGUUCGAGUCCCGUACGGAACG [C5A A20U A36G], the yeast fitness was ≤ 0.5.
Next, GUUCAGUUGGCGUAAUGGUGACGUGUCUCCCUCCUAACGAGAAGACUGCGGGUUCCAGUCCCGUACGGAACG [C5A A20G C24U G38C G56C]: ≤ 0.5; GUUCAGUUGGCGUAAUGGUCAAGCGUCUCCCUCCUCAGGAGAAGACUGCGGGUUCGAGUCUCGUACGGAACG [C5A A20C C22A A36C C61U]: 0.531; GUUCAGUUGGCGUAUUGGUAACGCGUCUCCCUCCUAAGGAGAAGACUGCGGGUUCGAGUCCCGCACGGAACG [C5A A15U U64C]: 0.615.
With GUUCAGUUGGCGUAAUGGUUACGCGUGUCCCUCCUAAGGAAAAGACUGCGGGUUCGUGUCCCGAACGGAACG [C5A A20U C27G G41A A57U U64A] the figure was 0.642; with GUUCAGUUGGCGUAAUGGUCACGCGUCUCCCUCCUCAGGAGAAGCCUGCGGGUUCGAGUCCCGUACGGAACG [C5A A20C A36C A45C], ≤ 0.5.
Regarding GUUCAGUUGGCGUAAUGGUUACGCGUCUCCCUCCUAAGGAGAAGACUGCGGGUUCGAGUCCCGUACGGAGCG [C5A A20U A70G], the yeast fitness was ≤ 0.5.
